# Experimental data published in ChEMBL document CHEMBL1125152, “Design, synthesis, testing, and quantitative structure-activity relationship analysis of substituted salicylaldehyde Schiff bases of 1-amino-3-hydroxyguanidine tosylate as new antiviral agents against coronavirus” (1990).
# Test system: Murine hepatitis virus
# Test: Dose required to inhibit the growth of mouse hepatitis virus (MHV) in infected mouse astrocytoma (DBT) cells using plaque assay
# Format: functional
# In short: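 DBT monolayers infected with MHV at MOI 1 to 5, adsorbed 1 h at room temperature, then given MEM with 5% FCS plus compound (final 0.97 to 3030 μM, 0.15% DMSO) at 37 °C. Media harvested 18 h postinfection and titred by plaque assay on DBT cells (0.75% agarose overlay, 48 h, neutral red). Run in duplicate. % inhibition = (1 − T/C) × 100; TCID50 by probit analysis.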
row,Compound,EC50
1,Cc1ccc(S(=O)(=O)O)cc1.N/C(=N\O)N/N=C/c1ccc2ccccc2n1,39.3 µM
2,Cc1ccc(S(=O)(=O)O)cc1.N/C(=N\O)N/N=C/c1cc(Br)cc(Br)c1O,9.5 µM
3,Cc1ccc(S(=O)(=O)O)cc1.N/C(=N\O)N/N=C/c1nccc2ccccc12,47.7 µM
4,Cc1ccc(S(=O)(=O)O)cc1.N/C(=N\O)N/N=C/c1cc(O)c(O)c(O)c1,150 µM
5,Cc1ccc(S(=O)(=O)O)cc1.N/C(=N\O)N/N=C/c1ccccc1O,76 µM
6,Cc1ccc(S(=O)(=O)O)cc1.N/C(=N\O)N/N=C/c1ncccc1O,89.9 µM
7,Cc1ccc(S(=O)(=O)O)cc1.N/C(=N\O)N/N=C/c1c2ccccc2c(Cl)c2ccccc12,7.12 µM
8,Cc1ccc(S(=O)(=O)O)cc1.N/C(=N\O)N/N=C/c1c(O)cc(O)cc1O,18.1 µM
9,Cc1ccc(S(=O)(=O)O)cc1.N/C(=N\O)N/N=C/c1cc([N+](=O)[O-])cc([N+](=O)[O-])c1O,273 µM
10,Cc1ccc(S(=O)(=O)O)cc1.N/C(=N\O)N/N=C/c1cc2c(cc1Cl)OCO2,9.14 µM
11,Cc1ccc(S(=O)(=O)O)cc1.N/C(=N\O)N/N=C/c1ccc2c(c1)OCCO2,46.1 µM
12,Cc1ccc(S(=O)(=O)O)cc1.Cc1ncc(COP(=O)(O)O)c(/C=N/N=C(/N)NO)c1O,40.8 µM
13,Cc1ccc(S(=O)(=O)O)cc1.N/C(=N\O)N/N=C/c1ccc(O)c(O)c1O,183 µM
14,C=CCc1cccc(/C=N/N/C(N)=N/O)c1O.Cc1ccc(S(=O)(=O)O)cc1,3.42 µM
15,Cc1ccc(S(=O)(=O)O)cc1.N/C(=N\O)N/N=C/c1cc(Cl)cc(Cl)c1O,9.54 µM
